Sampled rows, rich in hits. Any-hit rate of the full collection: about 1.4%.
Rev-erbA mod: Rev-erb alpha (human) modulation; P20393; Rev-erbα–FITC-DNA binding, fluorescence polarization, 90 min; activity, % at 10 µM; 370,000 tested, 0.79% active; AID 1259318;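 active = activity above about 14%, limit read from the data; passing the limit was not always enough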;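 also: 0% = DMSO wells with 35 nM protein and 100% = DMSO wells with 750 nM protein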
NR2E3 ag-1: NR2E3 (human) agonism. Q9Y5X4. GST-NR2E3/biotin-RetCOR TR-FRET, 1536-well. inhibition of corepressor binding, % at 4.78 µM. 320,000 tested, 0.12% active. AID 2300;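 active = percent inhibition above the cutoff of mean plus 3 SD of all tested compounds, set per screening campaign, cut at about 20% in these data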;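 also: 0% = DMSO wells and 100% = biotin wells as full block of FRET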
Target sequence (Q9Y5X4 whole entry, looked up): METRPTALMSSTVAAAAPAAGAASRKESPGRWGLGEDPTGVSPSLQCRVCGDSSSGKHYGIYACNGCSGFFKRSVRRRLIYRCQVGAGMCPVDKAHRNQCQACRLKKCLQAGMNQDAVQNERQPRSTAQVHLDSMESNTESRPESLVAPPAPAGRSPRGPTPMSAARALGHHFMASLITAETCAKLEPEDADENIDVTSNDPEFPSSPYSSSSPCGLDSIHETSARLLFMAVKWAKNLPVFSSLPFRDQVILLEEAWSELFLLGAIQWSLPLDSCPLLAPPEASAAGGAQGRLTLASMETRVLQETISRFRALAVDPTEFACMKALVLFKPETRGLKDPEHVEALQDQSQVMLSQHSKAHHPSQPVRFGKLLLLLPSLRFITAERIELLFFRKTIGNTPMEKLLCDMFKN
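System: GST-tagged NR2E3 plus biotinylated RetCOR corepressor; Amount: 1.35 nM GST-tagged NR2E3 final; Dosing: single nominal compound dose of 4.8 µM; Schedule: 5 h incubation at 4 °C; Technique: TR-FRET with europium anti-GST and streptavidin-D2, 340 nm excitation; Controls: biotin wells as high control, 0.6% DMSO wells as low control.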
PG9 binder: binds the HIV-1 gp120 antibody PG9. 360,000 tested, 0.43% active. TR-FRET gp120-PG9 antibody binding. inhibition, % at 6.7 µM; in the data active = inhibition above about 8.5%
NR2E3 ag-2: activates human NR2E3 receptor. CHO-S Gal4-NCOR/VP16-NR2E3 two-hybrid, luciferase. inhibition of corepressor binding, % at 3.98 µM. 360,000 tested, 0.35% active. Q9Y5X4;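 active = inhibition above the mean of all tested compounds plus 3 SD, cut at about 70% in these data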;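 also: 0% = DMSO with NR2E3 transfected cells and 100% = cells lacking NR2E3 construct; higher means lower luciferase signal from less NR2E3 corepressor binding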
NR2E3 ag conf: confirmation of human NR2E3 agonists. 2,300 tested, 51% active. shares compounds with NR2E3 ag-2. inhibition, % at 3.98 µM. CHO-S mammalian two-hybrid NR2E3-NCOR, luciferase luminescence;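 active = average inhibition above a cutoff equal to the mean inhibition of all tested compounds plus one SD, cut at about 70% in these data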;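 also: 0% = DMSO in NR2E3 cells and 100% = DMSO in cells lacking NR2E3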
GAL4-VP16 luc: GAL4-VP16 reporter inhibition in NR2E3 agonist counterscreen; shares compounds with NR2E3 ag-2; CHO-S GAL4-VP16 luciferase reporter, luminescence; inhibition, % at 3.98 µM; 2,300 tested, 29% active; AID 624379;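 active = mean inhibition above a cutoff equal to the average over all tested compounds plus one standard deviation, cut at about 70% in these data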;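 also: luciferase from a UAS reporter driven by GAL4-VP16 transactivation; 0% = DMSO with VP16-transfected cells and 100% = DMSO with cells lacking VP16; higher means less reporter light so more repression of VP16 activity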
The depositor's hits bear a star; x = no result shown.

SMILES	Rev-erbA mod	NR2E3 ag-1	PG9 binder	NR2E3 ag-2	NR2E3 ag conf	GAL4-VP16 luc
COc1cnc(-c2ccccn2)nc1Sc1ccc(Cl)cc1	-1.1	0.8	-2.2	69.8	11.7	-24.4
O=C(NC1CCCC1)c1cc(COc2ccc3ncccc3c2)on1	x	-2.1	x	95.3*	94.6*	84.5*
O=C(N[C@@H](CO)[C@H](O)c1ccc([N+](=O)[O-])cc1)C(Cl)Cl	-4.4	x	x	x	x	x
Nc1nnnn1/N=C/C(Br)=C/c1ccccc1	-6.5	2.8	-0.7	65.3	46.7	30.5
COc1ccc2oc(C(=O)NCCc3ccccc3)c(C)c2c1	0.3	0.1	0.7	-80.2	x	x
C=CCN1C(=O)[C@@H](CC(=O)N2CCC(c3ccccc3)CC2)[C@]2(C(=O)OCC)CCCCC/C=C/12	-5.9	x	x	x	x	x
COCOCCn1cc(CN2CCS(=O)(=O)N(Cc3ccc(-c4ccc(F)cc4)cc3)C(CC(C)C)C2=O)nn1 (stereo not drawn)	-4.3	x	-1.4	7.1	x	x
CCOC(=O)[C@]12CCCC3=C1N(CCC3)C(=O)[C@@H](CC(=O)NCCCN1CCCC1=O)C2	1.7	x	x	x	x	x
Cc1nc2ccccc2c2nc3ccccc3n12	-0.2	3.7	0.8	-2.9	x	x
CCOc1ccc(-c2ccc(SCC(=O)Nc3nnc(CC)s3)nn2)cc1	-4.5	-4.2	-1.5	-66.5	x	x
Cc1cccc(C)c1OCc1cc(C(=O)N(Cc2c(C)nn(C)c2C)C2CC2)no1	1.3	-3.1	1.3	62.3	61.2	57.9
O=C(CNS(=O)(=O)c1ccc(Cl)s1)N1CCN(c2ccccn2)CC1	5.0	x	x	x	x	x
COc1cc(OC)c(OC)cc1CNC(=O)c1ccc(COc2ccccc2)cc1	0.6	2.4	-1.5	58.0	37.5	38.8
COc1ccc(CNC(=O)c2cccc3c(-c4cnn(C)c4)coc23)cc1OC	11.4	x	-0.2	62.9	41.1	34.2
COc1ccc(C(=O)Nc2ccccc2C(=O)NC(C(=O)NCc2ccco2)C(C)C)cc1 (stereo not drawn)	15.3	1.9	1.0	-21.4	x	x
Cc1cc(=O)oc2cc(OCC3CC(c4ccccc4)=NO3)ccc12 (stereo not drawn)	-0.7	1.6	x	-131.7	x	x
COc1ccc(C(=O)N=c2sc3c(C)ccc(OC)c3n2C)cc1OC	13.6	-0.6	-0.3	-44.0	x	x
Nc1c(-c2ccccc2)cnc2c(-c3ccccc3)cnn12	-4.0	0.1	-2.7	-106.4	x	x
N#Cc1c(N)nc2c(c1-c1cccs1)CCCC2	2.1	1.8	-1.1	-11.8	x	x
COc1cc(CN(C)c2ncnc3sccc23)ccc1OC(F)F	-2.5	2.8	1.5	84.5*	73.7*	61.2
CNC(=O)C1(c2ccccc2)CCCCC1	1.0	x	-1.7	-19.4	x	x
COc1cccc(Cn2nnc(C(=O)Nc3cc(C)ccc3OC)c2N)c1	x	2.5	x	55.8	58.3	11.2
COc1ccc(NC(=O)/C(Cl)=C(/Cl)S(=O)Cc2ccccc2)cn1 (stereo not drawn)	-5.2	1.6	-1.1	90.0*	95.1*	41.5
CC(Nc1ncnc2sccc12)c1ccccc1 (stereo not drawn)	-2.9	-2.1	0.1	106.4*	97.4*	86.3*
C=Cc1ccc(Cn2nc(-c3ccc(C)cc3)ccc2=O)cc1	4.0	-6.0	-0.6	50.4	87.0*	71.7*
SMILES	Rev-erbA mod	NR2E3 ag-1	PG9 binder	NR2E3 ag-2	NR2E3 ag conf	GAL4-VP16 luc
CCn1c(Cl)c(C=O)s/c1=N\S(=O)(=O)c1ccccc1	1.6	-2.9	0.3	53.4	24.4	15.3
C=C(C)C1CCC2(C(=O)O)CCC3(C)C(CCC4C5(C)C(C=O)C(O)C(C)(C)C5CCC43C)C12 (stereo not drawn)	-2.3	0.1	-1.9	75.7*	57.0	18.0
COc1ccc(C)cc1NC(=O)c1nnn(Cc2cc(C)ccc2C)c1N	6.1	3.7	-0.1	-7.7	x	x
Cc1ccc(C(=O)N2CCC(Oc3cccnc3)CC2)cc1	0.0	x	x	x	x	x
O=C1NC[C@H](c2ccccc2)OC(=O)[C@@H](Cc2ccc(F)cc2)C/C=C\C[C@H]1CC(=O)N(CCO)Cc1ccccc1	3.9	x	-3.0	52.3	31.3	28.2
CC(C)(C)C(=O)NC(=S)NNC(=O)c1ccc(-c2ccccc2)cc1	x	3.0	x	62.4	96.4*	52.3
Cn1c(SCC(=O)Nc2ccccc2-c2ccccc2)nnc1-c1cnccn1	0.8	x	x	x	x	x
N#CC(C#N)=C(Nc1ccc(F)cc1)SCc1cccc(F)c1	-3.0	-0.9	-2.2	81.0*	88.7*	87.5*
CCOc1ccc(S(=O)(=O)N2CCCCC2)c2ccccc12	3.3	0.1	0.0	58.5	54.8	-9.9
Cc1ccc(OCCOC(=O)c2cc(S(=O)(=O)N3CCCCC3)ccc2N2CCOCC2)cc1	-6.8	2.8	-0.5	48.5	71.5*	52.3
Cc1ccc(/C=C/C(=O)c2c(C)cc(C)[nH]c2=O)cc1	-6.4	4.2	x	49.2	45.4	29.5
COc1ccc(OC)c(-c2csc(NC(=O)Cc3cc(OC)c(OC)c(OC)c3)n2)c1	6.9	-1.6	1.0	54.1	26.0	49.4
O=C(CNC(=O)c1ccc(Cl)cc1)NO	1.8	x	x	x	x	x
O=C(COc1cccc2ccccc12)Nc1ccc(Cl)cc1C(=O)O	-9.3	1.4	0.4	77.9*	94.7*	54.6
CC/C(=C(/CC)c1ccc(OP(=O)(O)O)cc1)c1ccc(OP(=O)(O)O)cc1	0.7	x	x	x	x	x
CCCCN(C)c1c(C)nc2ccc(C(=O)NCCOc3ccc(OC)cc3)cn12	x	x	x	48.7	94.2*	68.5
S=C(NCc1ccccn1)Nc1cccc(Cl)c1	-2.0	2.7	-1.0	-2.1	x	x
C=CCC1(CC=C)CCCN1C(=O)c1cc(COc2ccc(C)nc2)on1	-1.2	0.3	2.2	98.9*	97.1*	79.7*
CC1CCCC/C1=N\NC(=S)Nc1ccccc1 (stereo not drawn)	-0.6	-4.3	-2.1	-78.1	x	x
Cc1cc(C)c(C#N)c(SCC(=O)c2cccs2)n1	7.0	3.3	3.9	-89.8	x	x
CCCOc1ccc(Br)cc1CSC(=N)N	3.4	-0.6	-2.2	51.3	45.8	49.5

Bioassay records deposited in PubChem by several laboratories.
